Experimental data as given in ChEMBL document CHEMBL4038338 (J Med Chem, 2017).
Calls of active or inactive are those of the source. The calls are words filed in the database; no cut-off is given here.

How the values were obtained:
[1] = Inhibition of human liver cathepsin L using Z-Phe-Arg-AMC as substrate by kinetic fluorescence assay
[2] = biological target: T1, Calpain-1 catalytic subunit (Homo sapiens, UniProt P07384); assay: Inhibition of human erythrocytes calpain-1 using Suc-Leu-Tyr-AMC as substrate by kinetic fluorescence assay; settings: read-out: Ki
T1 sequence (P07384 whole entry): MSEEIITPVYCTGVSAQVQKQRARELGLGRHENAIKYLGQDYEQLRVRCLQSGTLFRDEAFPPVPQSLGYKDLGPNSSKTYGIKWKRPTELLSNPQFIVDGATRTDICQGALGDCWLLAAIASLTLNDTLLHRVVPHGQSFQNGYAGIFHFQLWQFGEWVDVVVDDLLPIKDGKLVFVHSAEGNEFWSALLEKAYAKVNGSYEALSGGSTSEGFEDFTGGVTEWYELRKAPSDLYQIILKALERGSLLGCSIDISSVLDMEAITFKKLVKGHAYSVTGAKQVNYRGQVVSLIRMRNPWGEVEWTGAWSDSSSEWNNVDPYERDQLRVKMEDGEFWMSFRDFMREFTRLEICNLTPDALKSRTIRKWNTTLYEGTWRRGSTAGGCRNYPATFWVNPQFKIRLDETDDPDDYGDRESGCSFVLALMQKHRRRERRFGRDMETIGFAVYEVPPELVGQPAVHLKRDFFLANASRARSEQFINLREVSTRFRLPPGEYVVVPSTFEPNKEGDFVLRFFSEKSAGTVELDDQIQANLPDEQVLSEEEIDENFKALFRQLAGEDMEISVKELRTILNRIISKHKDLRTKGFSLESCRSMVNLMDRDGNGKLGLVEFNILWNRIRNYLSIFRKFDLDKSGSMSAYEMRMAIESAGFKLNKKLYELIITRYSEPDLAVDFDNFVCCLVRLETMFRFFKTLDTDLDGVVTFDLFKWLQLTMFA

[3] = Selectivity ratio of Ki for human liver cathepsin B to Ki for human erythrocytes calpain-1
Homo sapiens [4] = species: Homo sapiens; assay: Selectivity ratio of Ki for recombinant human procathepsin K expressed in Escherichia coli to Ki for human erythrocytes calpain-1
Summary of the method: (§1)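 Ki ratios from kinetic fluorescence assays. Cathepsins B (0.25 nM), L (1 nM), K (3 nM) and S (0.5 nM) in MES buffer at pH 6.0. All at room temperature; Ki by Cheng-Prusoff.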

[5] = Selectivity ratio of Ki for human liver cathepsin L to Ki for human erythrocytes calpain-1
Homo sapiens [6] = species: Homo sapiens; assay: Selectivity ratio of Ki for recombinant human cathepsin S expressed in Escherichia coli to Ki for human erythrocytes calpain-1; summary of the method: as §1
Cathepsin S = Cathepsin S (Homo sapiens, UniProt P25774); assay: Inhibition of human cathepsin S expressed in Escherichia coli using Z-Val-Val-Arg-AMC as substrate by kinetic fluorescence assay
Sequence of Cathepsin S (P25774 whole entry): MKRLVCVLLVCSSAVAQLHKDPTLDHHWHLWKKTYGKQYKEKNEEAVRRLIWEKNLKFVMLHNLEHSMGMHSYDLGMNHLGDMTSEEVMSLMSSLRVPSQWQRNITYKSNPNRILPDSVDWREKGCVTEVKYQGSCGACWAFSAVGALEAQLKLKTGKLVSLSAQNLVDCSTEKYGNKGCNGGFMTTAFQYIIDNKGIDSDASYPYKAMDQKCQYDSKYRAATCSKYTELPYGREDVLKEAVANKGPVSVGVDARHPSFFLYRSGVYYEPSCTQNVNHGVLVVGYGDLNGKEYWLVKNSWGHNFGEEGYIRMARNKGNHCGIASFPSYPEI

Cathepsin B = Cathepsin B (Homo sapiens, UniProt P07858); assay: Inhibition of human liver cathepsin B using Z-Phe-Arg-AMC as substrate by kinetic fluorescence assay
Cathepsin K = biological target: T2, Cathepsin K (Homo sapiens, UniProt P43235); assay: Inhibition of human procathepsin K expressed in Escherichia coli using Z-Gly-Pro-Arg-AMC as substrate by kinetic fluorescence assay
T2 sequence (P43235 whole entry): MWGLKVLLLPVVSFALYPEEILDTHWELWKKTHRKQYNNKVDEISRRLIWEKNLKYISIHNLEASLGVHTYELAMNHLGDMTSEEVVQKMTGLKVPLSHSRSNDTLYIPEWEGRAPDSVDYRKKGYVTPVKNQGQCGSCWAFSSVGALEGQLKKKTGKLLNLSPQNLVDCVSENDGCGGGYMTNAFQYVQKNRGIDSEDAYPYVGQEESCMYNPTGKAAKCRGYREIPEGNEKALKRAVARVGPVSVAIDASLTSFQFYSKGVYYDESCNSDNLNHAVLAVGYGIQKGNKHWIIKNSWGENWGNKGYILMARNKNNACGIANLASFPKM
Summary of the method: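 Cathepsin K at 3 nM, activated from E. coli-expressed recombinant human procathepsin K. Substrate 10 µM Z-Gly-Pro-Arg-AMC in MES/EDTA/Brij 35/L-cysteine buffer, pH 6.0, room temperature. Ki obtained via Cheng-Prusoff from IC50. Mean of 2–4 curves.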

[7] = biological target: Cathepsin C (Dipeptidyl peptidase 1) (Homo sapiens, UniProt P53634); assay: Inhibition of Cathepsin C (unknown origin) at 10 uM
Sequence of Cathepsin C (Dipeptidyl peptidase 1) (P53634 25-134 limits assumed): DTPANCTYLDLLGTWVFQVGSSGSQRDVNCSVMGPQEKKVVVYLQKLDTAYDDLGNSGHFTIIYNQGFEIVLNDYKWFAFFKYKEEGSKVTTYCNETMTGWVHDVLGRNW
Sequence of Cathepsin C (Dipeptidyl peptidase 1) (P53634 231-394 limits assumed): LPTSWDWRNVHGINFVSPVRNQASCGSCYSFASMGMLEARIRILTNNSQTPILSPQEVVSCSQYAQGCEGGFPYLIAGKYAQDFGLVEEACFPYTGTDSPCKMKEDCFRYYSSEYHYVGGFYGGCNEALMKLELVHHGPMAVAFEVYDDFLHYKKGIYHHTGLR
Sequence of Cathepsin C (Dipeptidyl peptidase 1) (P53634 395-463 limits assumed): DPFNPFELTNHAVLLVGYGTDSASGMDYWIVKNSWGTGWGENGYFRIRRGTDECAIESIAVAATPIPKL

[8] = biological target: T3, Pro-cathepsin H (Homo sapiens) (UniProt P09668); assay: Inhibition of Cathepsin H (unknown origin) at 10 uM
T3 sequence (whole entry): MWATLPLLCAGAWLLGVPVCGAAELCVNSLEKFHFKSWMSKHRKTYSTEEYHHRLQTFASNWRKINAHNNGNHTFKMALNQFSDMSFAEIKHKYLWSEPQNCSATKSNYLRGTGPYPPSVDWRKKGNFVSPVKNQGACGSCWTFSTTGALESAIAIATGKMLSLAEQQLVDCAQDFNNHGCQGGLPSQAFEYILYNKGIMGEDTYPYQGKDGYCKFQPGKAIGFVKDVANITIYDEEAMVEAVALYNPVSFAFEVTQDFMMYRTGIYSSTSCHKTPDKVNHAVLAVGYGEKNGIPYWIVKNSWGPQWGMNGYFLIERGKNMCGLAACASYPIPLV

[9] = biological target: T4, Calpain-1 catalytic subunit (Homo sapiens) (UniProt P07384); assay: Inhibition of human erythrocytes calpain-1 using Suc-Leu-Tyr-AMC as substrate in presence of up to 10 mM glutathione by kinetic fluorescence assay
T4 sequence (whole entry): T1 sequence (P07384 whole entry)

[10] = Thiol reactivity using recombinant human full length 13C-labeled La antigen (100 to 324 residues) expressed in Escherichia coli BL21(DE3) by ALARM NMR
[11] = biological target: T5, Calpain-1 catalytic subunit (Rattus norvegicus) (UniProt P97571); assay: (§2) Inhibition of calpain-1 in rat hippocampal slices assessed as prevention of NMDA-induced spectrin cleavage preincubated for 30 mins followed by NMDA addition measured after 5 hrs by Western blot analysis
T5 sequence (whole entry): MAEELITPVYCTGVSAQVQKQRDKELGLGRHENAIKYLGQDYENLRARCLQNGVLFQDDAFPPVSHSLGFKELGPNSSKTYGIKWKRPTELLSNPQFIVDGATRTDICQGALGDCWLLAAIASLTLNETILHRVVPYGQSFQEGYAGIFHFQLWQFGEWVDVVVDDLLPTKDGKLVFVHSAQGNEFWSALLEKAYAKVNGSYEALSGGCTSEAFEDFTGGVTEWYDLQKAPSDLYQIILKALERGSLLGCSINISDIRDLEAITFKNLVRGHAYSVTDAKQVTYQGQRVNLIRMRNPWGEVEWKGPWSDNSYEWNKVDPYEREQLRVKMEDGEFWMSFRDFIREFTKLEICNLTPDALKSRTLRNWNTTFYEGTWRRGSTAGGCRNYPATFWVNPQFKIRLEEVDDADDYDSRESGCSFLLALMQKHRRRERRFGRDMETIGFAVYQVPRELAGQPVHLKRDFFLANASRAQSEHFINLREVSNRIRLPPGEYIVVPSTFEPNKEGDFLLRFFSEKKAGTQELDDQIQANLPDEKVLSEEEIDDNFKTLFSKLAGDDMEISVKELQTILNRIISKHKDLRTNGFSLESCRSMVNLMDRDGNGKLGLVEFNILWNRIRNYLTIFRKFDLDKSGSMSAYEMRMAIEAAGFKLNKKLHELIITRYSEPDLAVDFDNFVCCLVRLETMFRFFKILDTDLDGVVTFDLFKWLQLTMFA
Summary of the method: (§3)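 Organotypic rat hippocampal slice cultures kept 6–8 days in 2% serum medium; 30 min inhibitor pre-incubation, then 10 µM NMDA for 5 h at 34°C, 5% CO2. Slices lysed; 150/145 kDa spectrin breakdown products quantified by densitometric Western blot with anti-spectrin alpha chain antibody.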

[12] = biological target: T6, Calpain-1 catalytic subunit (Rattus norvegicus, UniProt P97571); assay: as §2; summary of the method: as §3
T6 sequence (P97571 whole entry): T5 sequence (whole entry)

[13] = Solubility of the compound; format: physicochemical

SMILES: CCN(CC)Cc1ccc(/C=C/c2ccccc2C(=O)NC(Cc2ccccc2)C(=O)C(N)=O)cc1 (stereo not drawn)
- Ki [1]: 137 nM
- Ki [2]: 56 nM
- Ratio Ki [3]: <1
- Ratio Ki (Homo sapiens [4]): < 0.1
- Ratio Ki [5]: 2.5
- Ratio Ki (Homo sapiens [6]): 59
- Ki (Cathepsin S): 3290 nM
- Ki (Cathepsin B): 28 nM
- Ki (Cathepsin K): 1.8 nM
- inhibition at 10 µM [7]: 94%
- inhibition [8]: 84%
- inhibition [9]: Active
- Thiol reactivity [10]: Metabolite not detected

SMILES: NC(=O)C(=O)C(Cc1ccccc1)NC(=O)c1cccnc1-n1cc2c(n1)-c1ccccc1OC2 (stereo not drawn)
- Ki [2]: 8 nM
- Ratio Ki [3]: 29
- Ratio Ki (Homo sapiens [4]): 47
- Ratio Ki [5]: 278
- Ratio Ki (Homo sapiens [6]): > 500
- fIC50 [11]: 65 nM
- IC50 [12]: 2020 nM
- solubility [13]: Insoluble
- inhibition [9]: Active
- Thiol reactivity [10]: Metabolite not detected
